Reference: ChEMBL document CHEMBL4330168, “Monomeric and Dimeric Cytotoxic Guaianolide-Type Sesquiterpenoids from the Aerial Parts of Chrysanthemum indicum” (J Nat Prod, 2019)

What was measured:
Format in all cases: functional, cell-based
CNE = assay: Cytotoxicity against human CNE1 cells after 48 hrs by MTT assay
Method in brief: (§1)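 Growth inhibition in nasopharyngeal carcinoma lines (CNE1, CNE2, HONE-1, SUNE-1) and HT-29 colon cells. IC50 values are the mean ± SD of three experiments, with cisplatin as positive control.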

CNE-2 = assay: Cytotoxicity against human CNE2 cells after 48 hrs by MTT assay; details: CNE-2, 48 h; method in brief: as §1
HONE1 cell line = assay: Cytotoxicity against human HONE1 cells after 48 hrs by MTT assay; details: HONE1, 48 h; method in brief: as §1
SUNE1 = assay: Cytotoxicity against human SUNE1 cells after 48 hrs by MTT assay; details: SUNE1, 48 h; method in brief: as §1
HT-29 = assay: Cytotoxicity against human HT-29 cells after 48 hrs by MTT assay; details: HT-29, 48 h; method in brief: as §1

| Structure (SMILES) | IC50 (CNE) | IC50 (CNE-2) | IC50 (HONE1 cell line) | IC50 (SUNE1) | IC50 (HT-29) |
| --- | --- | --- | --- | --- | --- |
| C=C1C(=O)O[C@@H]2[C@@H]3[C@@]4(C=C[C@@]3(C)[C@]3(C4)C(=O)O[C@@H]4[C@H]5C(C)=CC[C@H]5[C@](C)(O)C[C@H](O)[C@H]43)[C@](C)(O)CC[C@@H]12 | > 10 µM | > 10 µM | > 10 µM | > 10 µM | > 10 µM |
| C/C=C(\C)C(=O)O[C@H]1C[C@@](C)(O)[C@@H]2CC=C(C)[C@@H]2[C@H]2OC(=O)[C@H](C)[C@@H]21 | > 10 µM | > 10 µM | > 10 µM | > 10 µM | > 10 µM |
| C=C1C(=O)O[C@H]2[C@H]1[C@@H](OC(=O)/C(C)=C/C)C[C@@](C)(O)[C@]13C=C[C@](C)([C@H]21)[C@]1(C3)C(=O)O[C@@H]2[C@H]3C(C)=CC[C@H]3[C@](C)(O)C[C@H](O)[C@H]21 | > 10 µM | > 10 µM | 7.5 µM | > 10 µM | > 10 µM |
| C=C1C(=O)O[C@@H]2[C@@H]3[C@@]4(C=C[C@@]3(C)[C@]3(C4)C(=O)O[C@@H]4[C@H]5C(C)=CC(=O)C5=C(C)CC[C@H]43)[C@](C)(O)CC[C@@H]12 | > 10 µM | > 10 µM | > 10 µM | > 10 µM | > 10 µM |
| C/C=C(\C)C(=O)O[C@H]1CC(C)=C2C[C@H](O)[C@](C)(O)[C@@H]2[C@H]2OC(=O)[C@@H](C)[C@@H]21 | > 10 µM | > 10 µM | > 10 µM | > 10 µM | > 10 µM |
| CC1=CC[C@@H]2[C@H]1[C@H]1OC(=O)[C@H](C)[C@@H]1[C@@H](O)C[C@@]2(C)O | > 10 µM | > 10 µM | > 10 µM | > 10 µM | > 10 µM |
| C=C1C(=O)O[C@@H]2[C@H]3C(C)=CC[C@H]3[C@](C)(O)C[C@H](OC(=O)/C(C)=C\C)[C@@H]12 | 7.3 µM | 7.4 µM | 7.6 µM | 5.6 µM | > 10 µM |
| C/C=C(\C)C(=O)O[C@H]1C[C@@](C)(O)[C@]23C=C[C@](C)([C@@H]2[C@H]2OC(=O)[C@@H](C)[C@@H]21)[C@]1(C3)C(=O)O[C@@H]2[C@H]3C(C)=CC[C@H]3[C@](C)(O)C[C@H](O)[C@H]21 | > 10 µM | 9.9 µM | 9.2 µM | > 10 µM | > 10 µM |
